Screens deposited in PubChem BioAssay by several laboratories.
hERG protect = hERG rescue from dofetilide block, primary screen, cell-based, CHO-hERG, FluxOR thallium flux, dofetilide IC70. dofetilide IC70 present. 0.51% of 310,000 active. activation (rescue from dofetilide block), less the hit threshold, % at 10 µM;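 active = activation above the mean of controls blocked by dofetilide plus 5 SD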;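 also: thallium influx through hERG after potassium depolarization seen as dye fluorescence rise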
KCNK9 inh = KCNK9 potassium channel inhibitors, primary screen, HEK293 cells, thallium flux; Potassium channel subfamily K member 9 (Homo sapiens), Q9NPC2; FluxOR thallium flux fluorescence; hits give low values; B-score at 10 µM; 1.2% of 310,000 active;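 active = ratio B-score over 3 SD below the library mean, with starting fluorescence within 5 SD of its mean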;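 also: negative B-score means less thallium flux so channel inhibition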
KCNQ1 inh = inhibitors of human KCNQ1 channel, primary screen, cell-based, thallium flux, high-throughput; 1.3% of 310,000 active; B-score at 10 µM; AID 2642, 2010; Potassium voltage-gated channel subfamily KQT member 1 (Homo sapiens), P51787; CHO-K1 KCNQ1, FluxOR thallium flux fluorescence; hits give high values;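 active = compounds whose thallium flux B-score, printed positive for inhibition, exceeds three library SD while starting fluorescence stays within three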;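 also: channel opened by potassium depolarization with thallium stimulus after 20 min compound exposure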
Target sequence (P51787 whole entry, looked up): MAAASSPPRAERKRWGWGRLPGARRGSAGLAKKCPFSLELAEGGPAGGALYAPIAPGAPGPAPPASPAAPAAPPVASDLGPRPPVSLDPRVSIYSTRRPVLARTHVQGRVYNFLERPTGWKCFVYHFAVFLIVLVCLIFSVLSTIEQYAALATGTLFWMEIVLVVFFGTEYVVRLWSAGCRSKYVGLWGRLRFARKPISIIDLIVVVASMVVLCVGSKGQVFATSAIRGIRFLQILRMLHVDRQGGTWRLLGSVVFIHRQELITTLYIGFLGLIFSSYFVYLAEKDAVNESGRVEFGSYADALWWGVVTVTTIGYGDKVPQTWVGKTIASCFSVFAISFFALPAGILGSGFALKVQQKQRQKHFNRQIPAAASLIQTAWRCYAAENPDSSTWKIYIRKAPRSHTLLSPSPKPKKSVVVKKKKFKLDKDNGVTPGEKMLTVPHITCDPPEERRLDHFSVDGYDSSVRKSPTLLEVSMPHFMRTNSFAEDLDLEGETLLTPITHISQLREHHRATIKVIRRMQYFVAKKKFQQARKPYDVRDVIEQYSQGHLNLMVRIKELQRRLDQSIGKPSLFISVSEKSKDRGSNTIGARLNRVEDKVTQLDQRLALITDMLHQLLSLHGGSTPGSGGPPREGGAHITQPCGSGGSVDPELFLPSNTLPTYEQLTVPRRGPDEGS
KCNQ1 pot = potentiators or activators of KCNQ1 channel, primary screen, cell-based, thallium flux, high-throughput; 0.35% of 310,000 active; CHO-K1 KCNQ1, thallium flux FluxOR fluorescence; hits give high values; Potassium voltage-gated channel subfamily KQT member 1 (Homo sapiens), P51787; B-score at 10 µM;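 active = fluorescence ratio B-score, a plate-corrected score, at least three library SD, with initial intensity B-score within 5 SD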
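Assay system: CHO-K1 cells stably expressing KCNQ1; Medium: assay buffer with matched DMSO; Also added: K+/Tl+ depolarizing stimulus; Dosing: single dose; Timing: dye 90 min, compound 20 min, room temperature; Measured by: kinetic FluxOR thallium fluorescence, 10-s 1-Hz baseline, 110-s post-stimulus read; Read-out: peak-minus-minimum fluorescence over initial fluorescence, negative-control normalized, B-scored.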
KCNK3 inh = human KCNK3 channel inhibitors, primary screen, CHO cells, FluxOR thallium flux, B-score. Potassium channel subfamily K member 3 (Homo sapiens), O14649. FluxOR fluorescence; hits give low values. B-score at 10 µM. 0.84% of 340,000 active. AID 602410, 2012;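 active = B-score under library mean minus 4 SD, starting fluorescence ratio at most library mean plus 5 SD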;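 also: more negative B-score means stronger inhibition of thallium flux through KCNK3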
KCC2 mod = KCC2 cotransporter modulators, thallium flux, primary screen, cell-based, HEK293 KCC2, FluoZin-2 fluorescence, MLSMR. KCC2 cells, thallium flux FluoZin-2 fluorescence. B-score of Tl+ flux slope (higher = more flux/activation; lower = inhibition) at 10 µM. 2.2% of 190,000 active;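 active = thallium flux slope and its plate-corrected score both differing from the plate sample mean at a set confidence after two filtering rounds, in either direction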;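 also: slope of fluorescence scaled to starting intensity during 10 to 20 s after thallium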
A number is an active result; n = inactive; x = no result given. Most compounds without a hit are left out; they make up all but 4.1% or so of the library.

SMILES	hERG protect	KCNK9 inh	KCNQ1 inh	KCNQ1 pot	KCNK3 inh	KCC2 mod
O=c1oc2c3c4c(cc2c(C(F)(F)F)c1CCN1CCOCC1)CCCN4CCC3	n	-7.8	7	n	n	n
CN1CCN(c2nc(-c3cccs3)cc(C(F)(F)F)n2)CC1	n	n	n	10	n	x
COC(=O)C1=C(C)N=C2SC(C#N)=C(N)N2C1c1cc(OC)c(OC)c(OC)c1 (stereo not given)	n	n	n	n	n	n
S=c1[nH]cnc2sc(-c3ccccc3)cc12	19	n	n	132	n	196
O=C(Nc1nc2ccccc2s1)c1cccc(S(=O)(=O)N2CCc3ccccc32)c1	n	n	n	n	n	n
CN(CC(=O)Nc1cccc(F)c1)CC(=O)Nc1cccc2ccccc12	x	x	x	x	-10.9	x
Cc1ccc(Cn2c(O)c(N=NC(=S)Nc3ccccc3F)c3ccccc32)cc1	17.8	n	n	n	n	n
Cc1ccc([N+](=O)[O-])c2c1C(N1CC(C)OC(C)C1)C(C)(C)O2 (stereo not given)	5.4	n	n	n	n	n
CC(C)CC(=O)Nc1ccccc1-c1nnn(CC(=O)N2CCc3ccccc3C2)n1	n	n	n	n	n	-3.81
COc1cc(OC)cc(C(=O)N(Cc2nc(-c3cccc(C)c3)no2)C(C)C)c1	n	n	n	n	n	x
C[C@H](CO)N1C[C@H](C)[C@@H](CN(C)S(C)(=O)=O)Oc2c(NC(=O)Nc3ccccc3)cccc2C1=O	x	x	x	x	n	x
CCOC(=O)N1CCN(C(=O)CSC2=NS(=O)(=O)c3ccccc3N2)CC1	n	n	n	n	n	x
CCN1C(=O)c2cccc3c(NC(=O)c4ccc5c(c4)OCCO5)ccc1c23	n	n	n	n	-10.3	n
Clc1ccc(-c2csc(Nc3ccccc3)[n+]2Cc2ccco2)c(Cl)c1	n	-7.3	n	n	n	n
COc1ccccc1NC(=O)COn1nnc2ccc(S(=O)(=O)N3CCOCC3)cc21	n	n	n	n	n	n
CCCn1c(Nc2nc3ccccc3n2C)nc2ccccc21	n	n	n	n	n	n
COc1cc(OC)cc(C(=O)NC(=S)NCCc2ccccc2)c1	n	n	n	n	n	x
O=C(Nc1cccc(Cl)c1)Nc1nc(-c2ccc(Cl)cc2)cs1	n	n	8	n	n	n
CCSc1nnc(NC(=O)CSc2nccn2-c2cc(C)cc(C)c2)s1	n	n	n	n	x	n
COc1ccc(C(=O)N2CCN(c3ccc(NC(=O)c4cccs4)cc3)CC2)cc1	n	n	n	n	n	x
COc1ccc(OCC(=O)N2c3ccccc3CC2C)c([N+](=O)[O-])c1 (stereo not given)	x	x	x	x	n	x
COc1ccccc1OCCNc1cc(N2CCCCC2)ccc1[N+](=O)[O-]	n	-6.8	6	n	n	n
O=C(CSc1nnc(-c2ccncc2)n1Cc1ccco1)N1c2ccccc2Sc2ccc(Cl)cc21	n	-6.6	n	n	n	n
O=C(NN1C(=O)/C(=C/c2ccc(O)c([N+](=O)[O-])c2)SC1=S)c1ccccc1Cl	n	n	7	n	n	n
COc1ccc(CNCC(O)(c2ccccc2)c2ccc(F)cc2)cc1 (stereo not given)	n	n	n	n	n	x
SMILES	hERG protect	KCNK9 inh	KCNQ1 inh	KCNQ1 pot	KCNK3 inh	KCC2 mod
CCCCC1(C)NC(=O)N(CC(=O)Nc2ccc(Cl)cc2C)C1=O (stereo not given)	x	x	x	x	n	x
O=C1c2ccccc2NC(c2cccc([N+](=O)[O-])c2)N1CCc1ccccc1 (stereo not given)	n	-6.58	n	n	n	x
Cc1nc(SCC(=O)N2CCN(C(=O)c3ccco3)CC2)c2c(C)c(C)sc2n1	n	n	n	n	n	n
CCN(CC)C(=O)c1sc2nc(-c3cccs3)cc(-c3ccc(Cl)cc3)c2c1N	n	n	n	n	n	n
CC(C)(C)C(=O)N1CCN(c2ccc(Cl)cc2[N+](=O)[O-])CC1	n	n	n	n	n	n
CC(=O)Nc1cccc(NC(=O)c2cccc(S(=O)(=O)N3CCN(Cc4ccccc4)CC3)c2)c1	n	n	n	n	n	x
Cc1ccc(NC(=O)NCc2ccccn2)cc1	9.3	n	n	n	n	n
CC(C)(C(=O)c1ccccc1)/[N+]([O-])=C/c1ccccc1	n	n	n	n	n	n
Cc1ccc(N2CCN(C(=O)Nc3cccc([N+](=O)[O-])c3)CC2C)cc1 (stereo not given)	n	n	6	n	n	n
Nc1ccc2c(c1)C(=O)C(=O)c1ccccc1-2	6.9	n	n	n	n	n
COc1ccc(COCCN2CCN(S(=O)(=O)c3ccc(C)cc3)CCC2=O)cc1	n	n	n	n	x	n
Cc1ccc(NC(=O)C(=O)NNC(=O)c2cccs2)cc1	20.4	n	n	40	n	42.7
O=C(Nc1nc(=O)c2ccccc2s1)c1ccccc1	n	n	n	11	n	41.7
Nc1ccn(Cc2ccccc2)n1	41.0	n	n	n	n	n
CCCCNC(=S)N=Nc1c(O)n(Cc2ccccc2)c2ccccc12	n	n	n	n	n	8.82
Cc1ccc(NC(=O)Cc2ccc(Cl)cc2)cc1S(=O)(=O)N1CCCCCC1	x	x	x	x	-9	x
O=C(COc1ccc(Cl)cc1)N(Cc1ccco1)C1CCS(=O)(=O)C1 (stereo not given)	n	n	n	n	n	n
CC(=O)N1CCOc2ccc(S(=O)(=O)NCCc3cccc(C)c3)cc21	n	n	n	n	n	x
O=C(NCc1ccco1)C1CC(c2cc(C(F)(F)F)cc(C(F)(F)F)c2)=NO1 (stereo not given)	n	n	n	n	n	n
O=C(Nc1ccccc1)c1nc2ccccc2s1	n	n	n	n	n	n
CCCCC(=O)Nc1ccc(NCc2ccc(C)s2)cc1	8.6	n	n	n	n	x
COc1ccccc1NC(=O)CSCC(=O)N1c2ccccc2CCc2ccccc21	n	-7.06	n	n	n	n
N/C(=N\OC(=O)c1ccccc1)c1ccn[nH]1	n	n	n	n	n	x
O=C(CCCN1C(=O)c2cccnc2C1=O)Nc1ccc(Br)cc1	n	n	n	n	n	n
COc1cc(C2C(C#N)=C(N)N(Nc3ccccc3)C3=C2C(=O)CC(C)(C)C3)ccc1OCc1ccccc1 (stereo not given)	n	-7.29	n	n	n	n
Cc1cc(OCC(=O)O)c2ccccc2n1	n	n	n	n	n	n
Oc1cccc(Nc2nc(NCC3CCCO3)c3ccccc3n2)c1 (stereo not given)	n	n	9	n	n	x
Cc1ccc(-c2cc(-c3ccc(F)cc3)n[nH]2)c(O)c1	n	n	6	n	n	x
